Results as given in ChEMBL document CHEMBL1125831, “Synthesis and quantitative structure-activity relationship analysis of 2-(aryl or heteroaryl)quinolin-4-amines, a new class of anti-HIV-1 agents” (J Med Chem, 1991).

Key:
[1] = In vitro toxicity on uninfected Phytohemagglutininin stimulated human PBM cell; format: cell-based
In short: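 Human PBM cells stimulated with phytohemagglutinin and left uninfected. Cell toxicity reported as minimum toxic concentration (MTC).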

[2] = test system: Human immunodeficiency virus 1; assay: In vitro antiviral activity in Phytohemagglutininin stimulated human PBM cells infected with HIV-1 (strain LAV-1); format: functional, organism-based; conditions: Human immunodeficiency virus 1, PBMC
In short: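 […] human PBM cells stimulated with phytohemagglutinin, then infected with HIV-1 strain LAV-1. Antiviral activity reported as median effective concentration (EC50).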

Compound	MTC [1]	EC50 [2]
Cc1ccc(-c2cc(NCCN(C)C)c3ccccc3n2)cc1	10 µM	4.47 µM
CCN(CCN(C)C)c1cc(-c2cccs2)nc2ccccc12	100 µM	32.4 µM
Nc1cc(-c2ccccn2)nc2ccccc12	100 µM	8.56 µM
CC(C)(C)Nc1cc(-c2ccccc2)nc2ccccc12		100 µM
c1cncc(-c2cc(N3CCCC3)c3ccccc3n2)c1	100 µM	33.7 µM
CN(C)CCNc1cc(-c2cccs2)nc2ccccc12	10 µM	0.57 µM
Nc1cc(-c2cccs2)nc2ccccc12	10 µM	34.3 µM
CC1CCCCN1c1cc(-c2ccccn2)nc2ccccc12 (stereo not given)	100 µM	4.24 µM
CN(C)CCNc1cc(-c2ccc(F)cc2)nc2ccccc12	100 µM	13.2 µM
c1ccc(-c2cc(N3CCSCC3)c3ccccc3n2)nc1		2.81 µM
CN(C)CCNc1cc(-c2ccncc2)nc2ccccc12	100 µM	36.9 µM
CN(C)CCNc1cc(-c2cccnc2)nc2ccccc12	> 100 µM	1.51 µM
CCN(CCN(C)C)c1cc(-c2ccncc2)nc2ccccc12	100 µM	100 µM
CC1CCCN(c2cc(-c3ccccc3)nc3ccccc23)C1 (stereo not given)	100 µM	16.7 µM
CC(C)Nc1cc(-c2ccccc2)nc2ccccc12	> 100 µM	100 µM
Nc1cc(-c2cccnc2)nc2ccccc12	85.7 µM	1 µM
CN(C)CCNc1cc(-c2ccc(Cl)cc2)nc2ccccc12		100 µM
c1ccc(-c2cc(N3CCOCC3)c3ccccc3n2)nc1		18.5 µM
CC1CCCN(c2cc(-c3ccccn3)nc3ccccc23)C1 (stereo not given)	100 µM	4.86 µM

Compound	MTC [1]	EC50 [2]
CN(C)CCNc1cc(-c2ccc(Br)cc2)nc2ccccc12	100 µM	44.2 µM
COc1ccc(-c2cc(NCCN(C)C)c3ccccc3n2)cc1	10 µM	10.4 µM
CC1CCN(c2cc(-c3ccccn3)nc3ccccc23)CC1	100 µM	4.08 µM
CN1CCN(c2cc(-c3ccco3)nc3ccccc23)CC1		15.8 µM
CN(C)CCNc1cc(-c2ccco2)nc2ccccc12	> 1 µM	0.91 µM
CN1CCN(c2cc(-c3ccncc3)nc3ccccc23)CC1		68.2 µM
CC(C)CNc1cc(-c2ccccc2)nc2ccccc12	100 µM	50.6 µM
CC1CCCCN1c1cc(-c2ccccc2)nc2ccccc12 (stereo not given)	100 µM	26.4 µM
CCN(CCN(C)C)c1cc(-c2ccccn2)nc2ccccc12		13.2 µM
CN(C)CCNc1cc(-c2ccccc2)nc2ccccc12	100 µM	10 µM
CN1CCN(c2cc(-c3ccccc3)nc3ccccc23)CC1	100 µM	13.2 µM
CN1CCN(c2cc(-c3cccs3)nc3ccccc23)CC1		9.07 µM
CN(C)CCNc1cc(-c2ccccn2)nc2ccccc12	100 µM	1.35 µM
CCN(CCN(C)C)c1cc(-c2ccccc2)nc2ccccc12		34.8 µM
CN1CCN(c2cc(-c3ccccn3)nc3ccccc23)CC1		5.51 µM
c1cncc(-c2cc(N3CCCCC3)c3ccccc3n2)c1	100 µM	20 µM
Nc1cc(-c2ccccc2)nc2ccccc12		25.7 µM
CN1CCN(c2cc(-c3cccnc3)nc3ccccc23)CC1	> 100 µM	1 µM
CCN(CCN(C)C)c1cc(-c2cccnc2)nc2ccccc12	100 µM	24.2 µM
